Measured values: ChEMBL document CHEMBL2176965, “Synthesis and biological investigations of nitric oxide releasing nateglinide and meglitinide type II antidiabetic prodrugs: in-vivo antihyperglycemic activities and blood pressure lowering studies” (J Med Chem, 2012)
Calls of active or inactive are those of the source. The rule behind the calls is not given here.

How the values were obtained:
Rattus norvegicus [1] = assay: Antihyperglycemic activity in streptozotocin-induced diabetic Sprague-Dawley rat assessed as reduction in blood glucose level at 63.01 umol/kg, po after 6 hrs relative to control; type: functional
Summary of the method: (§1)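 Male Sprague−Dawley rats (300−350 g) made diabetic with streptozotocin 65 mg/kg ip in citrate buffer pH 4.5, nonfasting. Animals with blood glucose 20−30 mmol/L at 48 h were selected, n = 4 per group. Oral dose 63.01 μmol/kg in water with 1% methyl cellulose; vehicle controls. Tail-vein glucose read by glucometer at 1, 3, 6, 24 h; change expressed as % of the 0 h level.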

Rattus norvegicus [2] = assay: Antihyperglycemic activity in streptozotocin-induced diabetic Sprague-Dawley rat assessed as reduction in blood glucose level at 63.01 umol/kg, po after 1 hr relative to control; type: functional; design: scale not given: the % may be the effect or the level left; summary of the method: as §1
Rattus norvegicus [3] = assay: Antihyperglycemic activity in streptozotocin-induced diabetic Sprague-Dawley rat assessed as reduction in blood glucose level at 63.01 umol/kg, po after 3 hrs relative to control; type: functional; design: scale not given: the % may be the effect or the level left; summary of the method: as §1
Rattus norvegicus [4] = assay: Antihyperglycemic activity in streptozotocin-induced diabetic Sprague-Dawley rat assessed as reduction in blood glucose level at 63.01 umol/kg, po after 24 hrs relative to control; type: functional, organism-based; summary of the method: as §1
Rattus norvegicus [5] = species on record: Rattus norvegicus; assay: Activation of soluble guanylyl cyclase in rat superior mesenteric arteries assessed as reversal of phenylephrine-induced tone in presence of ODQ at 1 uM by wire myography
Summary of the method: (§2)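 Denudation confirmed by no relaxation to acetylcholine (10 μM). Tone raised to 75% of maximal with phenylephrine (1−3 μM). Compounds added at 1 μM, without or with ODQ (10 μM), a soluble guanylyl cyclase inhibitor.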

[6] = Induction of NO release in PBS buffer at pH 7.4 incubated for 1 hr; type: physicochemical; design: concentration or dose not given beside the values; conditions: pH 7.4, 1 h
Summary of the method: (§3)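 Compound (2.4 mL of 5.0 × 10−2 mM) incubated at 37 °C in phosphate buffer pH 7.4 for 1, 4, 6 or 24 h. Released NO quantified indirectly as nitrite by Griess reaction and expressed as % NO released.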

[7] = Induction of NO release in PBS buffer at pH 7.4 incubated for 4 hrs; type: physicochemical; design: concentration or dose not given beside the values; conditions: pH 7.4, 4 h; summary of the method: as §3
Mus musculus [8] = assay: Effect on heart rate in C57BL/6 mouse at 63.01 umol/kg, po after 1 hr (reference value: 449 bpm); type: ADME, organism-based; conditions: in vivo
[9] = Induction of NO release in PBS buffer in presence of rat serum at pH 7.4 incubated for 3 hrs; design: concentration or dose not given beside the values; conditions: pH 7.4, 3 h
Rattus norvegicus [10] = species on record: Rattus norvegicus; assay: Activation of soluble guanylyl cyclase in rat superior mesenteric arteries assessed as reversal of phenylephrine-induced tone at 1 uM by wire myography; summary of the method: as §2
Mus musculus [11] = assay: Antihypertensive activity in C57BL/6 mouse assessed as reduction in systolic blood pressure at 63.01 umol/kg, po after 6 hrs (reference value: 126.2 mmHg); type: functional, Artery
[12] = Induction of NO release in PBS buffer in presence of rat serum at pH 7.4 incubated for 1 hr; design: concentration or dose not given beside the values; conditions: pH 7.4, 1 h
Summary of the method: (§4)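 Compound (2.4 mL of 5.0 × 10−2 mM) incubated at 37 °C in PBS pH 7.4 with 90 μL rat serum, a source of nonspecific esterases, for 1, 3, 6 or 24 h. NO measured as nitrite by Griess reaction and expressed as % released.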

[13] = Induction of NO release in PBS buffer in presence of rat serum at pH 7.4 incubated for 6 hrs; design: concentration or dose not given beside the values; conditions: pH 7.4, 6 h; summary of the method: as §4
Mus musculus [14] = assay: Effect on heart rate in C57BL/6 mouse at 63.01 umol/kg, po after 6 hrs (reference value: 439 bpm); type: ADME, organism-based; conditions: in vivo
Mus musculus [15] = assay: Effect on heart rate in C57BL/6 mouse at 63.01 umol/kg, po after 3 hrs (reference value: 448 bpm); type: ADME, organism-based; conditions: in vivo
[16] = Induction of NO release in PBS buffer at pH 7.4 incubated for 24 hrs; type: physicochemical; design: concentration or dose not given beside the values; conditions: pH 7.4, 24 h; summary of the method: as §3
[17] = Induction of NO release in PBS buffer in presence of rat serum at pH 7.4 incubated for 24 hrs; design: concentration or dose not given beside the values; conditions: pH 7.4, 24 h; summary of the method: as §4
Mus musculus [18] = assay: Antihypertensive activity in C57BL/6 mouse assessed as reduction in systolic blood pressure at 63.01 umol/kg, po after 1 hr (reference value: 126.5 mmHg); type: functional, Artery
Rattus norvegicus [19] = assay: Induction of hyperglycemia in streptozotocin-induced diabetic Sprague-Dawley rat assessed as increase in blood glucose level at 63.01 umol/kg, po after 24 hrs relative to control; type: organism-based; conditions: in vivo; summary of the method: as §1
Rattus norvegicus [20] = assay: Induction of hyperglycemia in streptozotocin-induced diabetic Sprague-Dawley rat assessed as increase in blood glucose level at 63.01 umol/kg, po after 24 hrs relative to control; conditions: in vivo
[21] = Induction of NO release in PBS buffer at pH 7.4 incubated for 6 hrs; type: physicochemical; design: concentration or dose not given beside the values; conditions: pH 7.4, 6 h; summary of the method: as §3
Mus musculus [22] = assay: Antihypertensive activity in C57BL/6 mouse assessed as reduction in diastolic blood pressure at 63.01 umol/kg, po after 1 to 3 hrs; type: functional, organism-based; conditions: Artery
Mus musculus [23] = assay: Antihypertensive activity in C57BL/6 mouse assessed as reduction in mean blood pressure at 63.01 umol/kg, po after 1 to 3 hrs; type: functional, organism-based
Mus musculus [24] = assay: Antihypertensive activity in C57BL/6 mouse assessed as reduction in diastolic blood pressure at 63.01 umol/kg, po after 3 hrs; type: functional, organism-based; conditions: Artery
Mus musculus [25] = assay: Antihypertensive activity in C57BL/6 mouse assessed as reduction in systolic blood pressure at 63.01 umol/kg, po after 3 hrs (reference value: 118.3 mmHg); type: functional, Artery

Row | Compound | Activity [6] [%] | Activity [7] [%] | Activity [9] [%] | Activity [12] [%] | Activity [13] [%] | Activity [16] [%] | Activity [17] [%] | Activity [21] [%] | Activity (Rattus norvegicus [1]) | Activity (Rattus norvegicus [2]) [%] | Activity (Rattus norvegicus [3]) [%] | Activity (Rattus norvegicus [4]) | Activity (Mus musculus [8]) [bpm] | Activity (Mus musculus [11]) [mmHg] | Activity (Mus musculus [14]) [bpm] | Activity (Mus musculus [15]) [bpm] | Activity (Mus musculus [18]) [mmHg] | Activity (Rattus norvegicus [19]) | Activity (Rattus norvegicus [20]) | Activity (Mus musculus [23]) | other results
1 | COc1ccc(Cl)cc1C(=O)NCCc1ccc(C(=O)O)cc1 [MEGLITINIDE] |  |  |  |  |  |  |  |  | Active | 30.5 | 8.8 | inactive |  |  |  |  |  |  |  |  | 
2 | CC(C)[C@H]1CC[C@H](C(=O)N[C@H](Cc2ccccc2)C(=O)OCCO[N+](=O)[O-])CC1 | 6.7 | 7.5 | 1.9 | 1.3 | 3.9 | 9.2 | 6.3 | 7.7 | 20.5% | 8.2 | 13.4 |  | 454 | 103.4 | 435 | 458 | 129.9 | Non-toxic | Non-toxic |  | Activity (Rattus norvegicus [5]): inactive; Activity (Rattus norvegicus [10]): Active
3 | CC(C)[C@H]1CC[C@H](C(=O)N[C@H](Cc2ccccc2)C(=O)O)CC1 [NATEGLINIDE] |  |  |  |  |  |  |  |  | 30.6% | 13.8 | 26.4 |  |  |  |  |  |  |  |  |  | 
4 | COc1ccc(Cl)cc1C(=O)NCCc1ccc(C(=O)OCO/N=[N+](\[O-])N2CCCC2)cc1 | 5.1 | 5.7 | 51.7 | 37.6 | 59.2 | 8.9 | 60.5 | 7.2 |  | 20 | 12.5 | inactive | 454 | 103.4 | 435 | 458 | 90.3 | Non-toxic | Non-toxic | Active | Activity (Mus musculus [22]): Active
5 | COc1ccc(Cl)cc1C(=O)NCCc1ccc(C(=O)OCCO[N+](=O)[O-])cc1 | 4.1 | 7.2 | 2.3 | 2.1 | 2.6 | 9.4 | 3.8 | 7.7 | Active | 20 | 12.5 | inactive | 454 | 103.4 | 435 | 458 | 105.8 | Non-toxic | Non-toxic | Active | Activity (Mus musculus [22]): Active
6 | CCN(CC)/[N+]([O-])=N/OCOC(=O)c1ccc(CCNC(=O)c2cc(Cl)ccc2OC)cc1 | 4.2 | 6 | 55.9 | 54.5 | 61.5 | 6.5 | 63.6 | 6.1 | Active | 20 | 12.5 | inactive | 454 | 103.4 | 435 | 458 | 96.8 | Non-toxic | Non-toxic | Active | Activity (Mus musculus [22]): Active

The next lines start with results.

Row | Activity [6] [%] | Activity [7] [%] | Activity [9] [%] | Activity [12] [%] | Activity [13] [%] | Activity [16] [%] | Activity [17] [%] | Activity [21] [%] | Compound | Activity (Rattus norvegicus [1]) | Activity (Rattus norvegicus [2]) [%] | Activity (Rattus norvegicus [3]) [%] | Activity (Rattus norvegicus [4]) | Activity (Mus musculus [8]) [bpm] | Activity (Mus musculus [11]) [mmHg] | Activity (Mus musculus [14]) [bpm] | Activity (Mus musculus [15]) [bpm] | Activity (Mus musculus [18]) [mmHg] | Activity (Rattus norvegicus [19]) | Activity (Rattus norvegicus [20]) | Activity (Mus musculus [23]) | other results
7 | 6.7 | 6.8 | 47.2 | 40.2 | 50.1 | 59.9 | 65.3 | 52.7 | CC(C)[C@H]1CC[C@H](C(=O)N[C@H](Cc2ccccc2)C(=O)OCO/N=[N+](/[O-])N2CCCC2)CC1 | inactive | 8.1 | 22.6 |  | 454 | 134.3 | 435 | 458 | 108.4 | 48.7% |  | Active | Activity (Mus musculus [24]): inactive; Activity (Mus musculus [25]): 106.2 mmHg
8 | 4.4 | 5.1 | 50.2 | 44.9 | 57.2 | 61.3 | 72.2 | 58.8 | CCN(CC)/[N+]([O-])=N\OCOC(=O)[C@@H](Cc1ccccc1)NC(=O)[C@H]1CC[C@H](C(C)C)CC1 | 34.1% | 21.1 | 23.5 |  | 454 | 134.4 | 435 | 458 | 113 | Non-toxic | Non-toxic | Active | Activity (Rattus norvegicus [5]): inactive; Activity (Mus musculus [22]): Active; Activity (Rattus norvegicus [10]): Active; Activity (Mus musculus [25]): 98.1 mmHg
